From ChEMBL document CHEMBL4257453, “Identification of karanjin isolated from the Indian beech tree as a potent CYP1 enzyme inhibitor with cellular efficacy via screening of a natural product repository” (Medchemcomm, 2018)
pIC50, pKi: −log10 of the molar value.

Tests used:
Cytochrome P450 2C19 = Cytochrome P450 2C19 (Homo sapiens, UniProt P33261); test: Inhibition of human recombinant CYP2C19 expressed in HEK293 cells using 3-cyano-7-ethoxycoumarin substrate substrate preincubated for 30 mins followed by substrate addition and measured after 60 mins by fluorescence assay relative to control; type: ADME, cell-based
Procedure, shortened: (§1)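 HEK293 cells adapted to suspension and transiently transfected with pcDNA3.1 plasmids carrying the individual CYP; 100×10^3 cells per well in triplicate. […] Fluorogenic substrate is then added at 5 μM and fluorescence read for 60 min.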

CYP3A4 = CYP3A4 (Homo sapiens, UniProt P08684); test: Inhibition of recombinant human CYP3A4 expressed in baker's yeast-derived microsomes (Sacchrosomes) at 10 uM using dibenzylfluorescein substrate by EROD assay relative to control; type: ADME; details: probe dibenzylfluorescein
Procedure, shortened: (§2)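 Yeast microsomes carrying recombinant CYP (Sacchrosomes). […] Substrates per isoform are 7-ethoxyresorufin, 3-cyano-7-ethoxycoumarin, EOMCC or dibenzylfluorescein, read as endpoint fluorescence. Background from compound-only wells without enzyme is subtracted. Independent triplicate runs; α-naphthoflavone positive control.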

CYP1A1 [1] = target: T1, CYP1A1 (Homo sapiens, UniProt P04798); test: Inhibition of human recombinant CYP1A1 expressed in HEK293 cells at 10 uM using 7-ethoxyresorufin substrate preincubated for 30 mins followed by substrate addition and measured after 60 mins by fluorescence assay relative to control; type: cell-based; details: HEK293 cells expressing human recombinant CYP1A1, probe 7-ethoxyresorufin; procedure, shortened: as §1
T1 sequence (P04798 whole entry): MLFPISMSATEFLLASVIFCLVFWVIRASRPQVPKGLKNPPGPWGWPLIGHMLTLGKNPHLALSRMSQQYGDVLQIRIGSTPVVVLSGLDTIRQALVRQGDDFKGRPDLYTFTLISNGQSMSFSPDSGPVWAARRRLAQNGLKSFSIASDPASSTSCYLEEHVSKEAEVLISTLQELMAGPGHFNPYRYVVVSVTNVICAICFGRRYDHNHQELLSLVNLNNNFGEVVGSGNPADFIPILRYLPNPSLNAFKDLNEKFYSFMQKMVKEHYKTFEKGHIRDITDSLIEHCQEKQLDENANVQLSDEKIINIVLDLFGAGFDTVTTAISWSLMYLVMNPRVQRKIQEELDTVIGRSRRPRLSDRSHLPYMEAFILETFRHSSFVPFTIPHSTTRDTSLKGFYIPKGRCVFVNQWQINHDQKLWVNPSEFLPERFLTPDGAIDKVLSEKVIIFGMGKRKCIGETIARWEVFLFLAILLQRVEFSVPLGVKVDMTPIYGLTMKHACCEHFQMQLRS

CYP2C19 = CYP2C19 (Homo sapiens, UniProt P33261); test: Inhibition of recombinant human CYP2C19 expressed in baker's yeast-derived microsomes (Sacchrosomes) at 10 uM using 3-cyano-7-ethoxycoumarin substrate by EROD assay relative to control; type: ADME; details: probe 3-cyano-7-ethoxycoumarin; procedure, shortened: as §2
CYP2C9 = CYP2C9 (Homo sapiens, UniProt P11712); test: Inhibition of recombinant human CYP2C9 expressed in baker's yeast-derived microsomes (Sacchrosomes) at 10 uM using 3-cyano-7-ethoxycoumarin substrate by EROD assay relative to control; type: ADME; details: probe 3-cyano-7-ethoxycoumarin; procedure, shortened: as §2
CYP1B1 = target: T2, CYP1B1 (Homo sapiens, UniProt Q16678); test: Inhibition of recombinant human CYP1B1 expressed in baker's yeast-derived microsomes (Sacchrosomes) at 10 uM using 7-ethoxyresorufin substrate by EROD assay relative to control; type: ADME; details: probe 7-ethoxyresorufin; procedure, shortened: as §2
T2 sequence (Q16678 whole entry): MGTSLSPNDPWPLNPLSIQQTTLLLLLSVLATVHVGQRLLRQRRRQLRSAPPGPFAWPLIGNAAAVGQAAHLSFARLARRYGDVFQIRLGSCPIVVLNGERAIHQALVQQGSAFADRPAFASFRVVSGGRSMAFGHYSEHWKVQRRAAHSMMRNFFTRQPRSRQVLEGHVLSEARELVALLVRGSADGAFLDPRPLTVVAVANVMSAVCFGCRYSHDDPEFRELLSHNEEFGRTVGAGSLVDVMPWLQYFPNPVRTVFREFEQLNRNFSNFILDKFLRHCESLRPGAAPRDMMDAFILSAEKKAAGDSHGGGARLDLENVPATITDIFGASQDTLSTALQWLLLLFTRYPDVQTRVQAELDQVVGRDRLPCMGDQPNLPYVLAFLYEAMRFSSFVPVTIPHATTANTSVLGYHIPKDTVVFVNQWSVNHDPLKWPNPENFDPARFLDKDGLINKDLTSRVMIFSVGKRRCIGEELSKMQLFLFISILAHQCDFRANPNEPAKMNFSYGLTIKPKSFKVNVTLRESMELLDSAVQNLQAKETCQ

Cytochrome P450 2C9 = Cytochrome P450 2C9 (Homo sapiens, UniProt P11712); test: Inhibition of human recombinant CYP2C9 expressed in HEK293 cells using 3-cyano-7-ethoxycoumarin substrate substrate preincubated for 30 mins followed by substrate addition and measured after 60 mins by fluorescence assay relative to control; type: ADME, cell-based; procedure, shortened: as §1
CYP1A2 = target: T3, CYP1A2 (Homo sapiens, UniProt P05177); test: Inhibition of recombinant human CYP1A2 expressed in baker's yeast-derived microsomes (Sacchrosomes) at 10 uM using 3-cyano-7-ethoxycoumarin substrate by EROD assay relative to control; type: ADME; details: probe 3-cyano-7-ethoxycoumarin
T3 sequence (P05177 whole entry): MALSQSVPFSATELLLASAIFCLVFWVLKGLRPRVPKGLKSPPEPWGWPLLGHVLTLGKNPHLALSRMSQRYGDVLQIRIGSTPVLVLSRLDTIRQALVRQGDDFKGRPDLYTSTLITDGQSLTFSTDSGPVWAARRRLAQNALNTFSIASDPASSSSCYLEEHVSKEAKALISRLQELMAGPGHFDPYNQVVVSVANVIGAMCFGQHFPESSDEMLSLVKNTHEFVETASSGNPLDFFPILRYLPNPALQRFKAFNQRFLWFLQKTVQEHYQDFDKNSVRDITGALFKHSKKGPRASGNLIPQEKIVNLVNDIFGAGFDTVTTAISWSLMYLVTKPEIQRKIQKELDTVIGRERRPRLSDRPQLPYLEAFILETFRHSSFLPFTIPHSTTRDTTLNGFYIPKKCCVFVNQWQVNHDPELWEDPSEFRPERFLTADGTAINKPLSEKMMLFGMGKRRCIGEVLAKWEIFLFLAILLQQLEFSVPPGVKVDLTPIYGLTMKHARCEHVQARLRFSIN
Procedure, shortened: (§3)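 Yeast microsomes carrying recombinant CYP (Sacchrosomes). Substrates per isoform are 7-ethoxyresorufin, 3-cyano-7-ethoxycoumarin, EOMCC or dibenzylfluorescein, read as endpoint fluorescence. Background from compound-only wells without enzyme is subtracted. Independent triplicate runs; α-naphthoflavone positive control.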

Cytochrome P450 2D6 = Cytochrome P450 2D6 (Homo sapiens, UniProt P10635); test: Inhibition of human recombinant CYP2D6 expressed in HEK293 cells using 7-ethoxy-methyloxy-3-cyanocoumarin substrate substrate preincubated for 30 mins followed by substrate addition and measured after 60 mins by fluorescence assay relative to control; type: ADME, cell-based; procedure, shortened: as §1
CYP2D6 = CYP2D6 (Homo sapiens, UniProt P10635); test: Inhibition of recombinant human CYP2D6 expressed in baker's yeast-derived microsomes (Sacchrosomes) at 10 uM using 7-ethoxy-methyloxy-3-cyanocoumarin substrate by EROD assay relative to control; type: ADME; details: probe 7-ethoxy-methyloxy-3-cyanocoumarin; procedure, shortened: as §2
Cytochrome P450 1A1 = target: T4, Cytochrome P450 1A1 (Homo sapiens, UniProt P04798); test: Inhibition of human recombinant CYP1A1 expressed in HEK293 cells using 7-ethoxyresorufin substrate preincubated for 30 mins followed by substrate addition and measured after 60 mins by fluorescence assay relative to control; type: cell-based; procedure, shortened: as §1
T4 sequence (P04798 whole entry): T1 sequence (P04798 whole entry)

Cytochrome P450 1A2 = target: T5, Cytochrome P450 1A2 (Homo sapiens, UniProt P05177); test: Inhibition of human recombinant CYP1A2 expressed in HEK293 cells using 3-cyano-7-ethoxycoumarin substrate preincubated for 30 mins followed by substrate addition and measured after 60 mins by fluorescence assay relative to control; type: ADME, cell-based; procedure, shortened: as §1
T5 sequence (P05177 whole entry): T3 sequence (P05177 whole entry)

Cytochrome P450 1B1 = target: T6, Cytochrome P450 1B1 (Homo sapiens, UniProt Q16678); test: Inhibition of human recombinant CYP1B1 expressed in HEK293 cells using 7-ethoxyresorufin substrate substrate preincubated for 30 mins followed by substrate addition and measured after 60 mins by fluorescence assay relative to control; type: ADME, cell-based; procedure, shortened: as §1
T6 sequence (Q16678 whole entry): T2 sequence (Q16678 whole entry)

Cytochrome P450 3A4 = Cytochrome P450 3A4 (Homo sapiens, UniProt P08684); test: Inhibition of human recombinant CYP3A4 expressed in HEK293 cells using dibenzylfluorescein substrate substrate preincubated for 30 mins followed by substrate addition and measured after 60 mins by fluorescence assay relative to control; type: ADME, cell-based
Procedure, shortened: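 HEK293 cells adapted to suspension and transiently transfected with pcDNA3.1 plasmids carrying the individual CYP; 100×10^3 cells per well in triplicate. Fluorogenic substrate is then added at 5 μM and fluorescence read for 60 min.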

CYP1A1 [2] = target: T1, CYP1A1; test: Inhibition of recombinant human CYP1A1 expressed in baker's yeast-derived microsomes (Sacchrosomes) at 10 uM using 7-ethoxyresorufin substrate by EROD assay relative to control; details: probe 7-ethoxyresorufin; procedure, shortened: as §3

Chain of Cytochrome P450 2D6 (P10635 whole entry): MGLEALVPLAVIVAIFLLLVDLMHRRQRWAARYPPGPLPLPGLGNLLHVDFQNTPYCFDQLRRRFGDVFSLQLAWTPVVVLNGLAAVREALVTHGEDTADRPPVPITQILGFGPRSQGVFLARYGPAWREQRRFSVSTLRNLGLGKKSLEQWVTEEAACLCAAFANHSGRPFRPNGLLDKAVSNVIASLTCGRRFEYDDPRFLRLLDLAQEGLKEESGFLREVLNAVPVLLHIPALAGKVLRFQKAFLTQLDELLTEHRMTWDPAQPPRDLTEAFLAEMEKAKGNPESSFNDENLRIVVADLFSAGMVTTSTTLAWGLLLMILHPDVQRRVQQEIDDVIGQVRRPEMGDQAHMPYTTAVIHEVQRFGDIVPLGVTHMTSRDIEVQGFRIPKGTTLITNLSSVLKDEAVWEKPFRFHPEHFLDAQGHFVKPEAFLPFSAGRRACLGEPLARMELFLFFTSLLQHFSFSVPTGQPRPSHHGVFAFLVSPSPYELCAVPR
Chain of CYP2D6 (P10635 whole entry): as above
Chain of CYP2C19 (P33261 whole entry): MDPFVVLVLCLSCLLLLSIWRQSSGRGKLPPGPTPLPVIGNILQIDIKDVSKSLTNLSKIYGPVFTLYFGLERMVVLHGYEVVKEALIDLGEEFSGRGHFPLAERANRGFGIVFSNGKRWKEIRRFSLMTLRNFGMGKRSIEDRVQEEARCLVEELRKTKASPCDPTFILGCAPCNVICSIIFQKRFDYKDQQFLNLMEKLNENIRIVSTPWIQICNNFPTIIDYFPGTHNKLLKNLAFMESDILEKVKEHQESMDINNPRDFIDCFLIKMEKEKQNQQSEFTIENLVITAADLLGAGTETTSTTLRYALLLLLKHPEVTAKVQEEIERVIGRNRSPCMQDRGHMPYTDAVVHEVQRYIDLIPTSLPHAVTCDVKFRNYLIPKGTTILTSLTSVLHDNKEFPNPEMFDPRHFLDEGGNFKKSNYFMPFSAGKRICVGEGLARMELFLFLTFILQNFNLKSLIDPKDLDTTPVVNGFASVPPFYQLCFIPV
Chain of Cytochrome P450 2C19 (P33261 whole entry): as above
Chain of CYP2C9 (P11712 whole entry): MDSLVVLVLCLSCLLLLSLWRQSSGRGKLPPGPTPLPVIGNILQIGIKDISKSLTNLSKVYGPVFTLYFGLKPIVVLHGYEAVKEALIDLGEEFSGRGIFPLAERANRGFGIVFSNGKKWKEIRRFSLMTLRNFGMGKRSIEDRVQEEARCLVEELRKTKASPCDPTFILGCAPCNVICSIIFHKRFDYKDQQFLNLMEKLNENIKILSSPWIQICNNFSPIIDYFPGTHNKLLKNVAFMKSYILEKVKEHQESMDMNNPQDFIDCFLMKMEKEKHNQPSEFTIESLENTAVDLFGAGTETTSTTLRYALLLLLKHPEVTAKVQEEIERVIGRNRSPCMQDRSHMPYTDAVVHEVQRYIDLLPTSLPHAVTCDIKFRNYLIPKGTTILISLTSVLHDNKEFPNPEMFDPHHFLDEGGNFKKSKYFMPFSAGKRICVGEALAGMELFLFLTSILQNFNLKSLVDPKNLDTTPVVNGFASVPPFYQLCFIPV
Chain of Cytochrome P450 2C9 (P11712 whole entry): as above
Chain of CYP3A4 (P08684 whole entry, canonical isoform): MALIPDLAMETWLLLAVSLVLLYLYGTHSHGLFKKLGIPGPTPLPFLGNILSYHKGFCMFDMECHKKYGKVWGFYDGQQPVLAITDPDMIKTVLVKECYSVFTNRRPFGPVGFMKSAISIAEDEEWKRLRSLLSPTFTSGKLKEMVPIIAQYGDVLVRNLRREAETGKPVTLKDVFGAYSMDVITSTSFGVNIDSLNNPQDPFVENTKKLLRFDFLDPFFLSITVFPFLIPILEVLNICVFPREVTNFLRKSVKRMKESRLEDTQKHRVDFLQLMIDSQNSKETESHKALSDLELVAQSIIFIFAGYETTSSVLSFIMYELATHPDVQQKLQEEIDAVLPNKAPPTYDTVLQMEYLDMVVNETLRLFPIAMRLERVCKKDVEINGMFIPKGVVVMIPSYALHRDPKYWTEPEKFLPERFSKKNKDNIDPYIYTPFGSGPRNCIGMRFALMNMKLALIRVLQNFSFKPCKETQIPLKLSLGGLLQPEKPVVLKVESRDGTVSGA
Chain of Cytochrome P450 3A4 (P08684 whole entry): as the sequence (P08684 whole entry, canonical isoform) above

pIC50 (Cytochrome P450 2C19) | inhibition at 10 µM (CYP3A4) | inhibition at 1 h, 10 µM (CYP1A1 [1]) | inhibition at 10 µM (CYP2C19) | inhibition at 10 µM (CYP2C9) | inhibition at 10 µM (CYP1B1) | pIC50 (Cytochrome P450 2C9) | inhibition at 10 µM (CYP1A2) | pIC50 (Cytochrome P450 2D6) | inhibition at 10 µM (CYP2D6) | pIC50 (Cytochrome P450 1A1) | pKi (Cytochrome P450 1A1) | pIC50 (Cytochrome P450 1A2) | pKi (Cytochrome P450 1A2) | pIC50 (Cytochrome P450 1B1) | pIC50 (Cytochrome P450 3A4) | inhibition at 10 µM (CYP1A1 [2]) | Compound
< 5.00 | 10% | 41% | 2% | 3% | 7% | < 5.00 | 55% | < 5.00 | 5% | 5.03 | 5.02 | 5.06 | 5.06 | 6.67 | < 5.00 | 50 to 52% | Nc1nccc(-c2c[nH]c3ccc(Br)cc23)n1 [MERIDIANIN C]
< 5.00 | 12% | 90% | 5% | 3% | 98% | < 5.00 | 96% | < 5.00 | 20% | 6.24 | 6.21 | 6.38 | 6.42 | 6.66 | < 5.00 | 87 to 97% | COc1c2ccoc2c(OCC=C(C)C)c2oc(=O)ccc12 [PHELLOPTERIN]

Compound | pIC50 (Cytochrome P450 2C19) | inhibition at 10 µM (CYP3A4) | inhibition at 1 h, 10 µM (CYP1A1 [1]) | inhibition at 10 µM (CYP2C19) | inhibition at 10 µM (CYP2C9) | inhibition at 10 µM (CYP1B1) | pIC50 (Cytochrome P450 2C9) | inhibition at 10 µM (CYP1A2) | pIC50 (Cytochrome P450 2D6) | inhibition at 10 µM (CYP2D6) | pIC50 (Cytochrome P450 1A1) | pKi (Cytochrome P450 1A1) | pIC50 (Cytochrome P450 1A2) | pKi (Cytochrome P450 1A2) | pIC50 (Cytochrome P450 1B1) | pIC50 (Cytochrome P450 3A4) | inhibition at 10 µM (CYP1A1 [2])
O=C1C=CC(=O)c2c(O)ccc(O)c21 [NAPHTHAZALIN] | < 5.00 | 15% | 78% | 4% | 5% | 8% | < 5.00 | 82% | < 5.00 | 5% | 5.42 | 5.44 | 5.67 | 5.65 | < 5.00 | < 5.00 | 79 to 99%
